Assay outcomes as filed in PubChem.
The sample as a whole holds a higher share of hits than the screen did.
UPR XBP1 act – activators of adaptive arm of unfolded protein response (XBP1); CHO-XBP1 luciferase reporter, IRE1-XBP1 UPR activation, luminescence; percent of tunicamycin response, DMSO as zero; actives 0.33% (n = 330,000); activation, % at 20 µM;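 active means versus positive control, 20 µM dose yields 30% or more activation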
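Assay system: IRE1-XBP1 luciferase reporter CHO line. Input: 1000 cells/well. Buffer or medium: F12 with 10% serum. Doses: 20 µM, 1% DMSO. Times: overnight seeding at 37 °C, 6 h compound treatment at 37 °C. Technique: Steady-Glo luciferase glow luminescence, 10 min after reagent addition.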
CTSL1 counter – cathepsin L1 inhibition, PFM18AAP counter-screen. recombinant F. hepatica cathepsin L1, Z-Leu-Arg-MCA fluorescence. inhibition, % at 5.96 µM. actives 0.49% (n = 300,000). AID 1906;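 active means inhibition above the mean of all tested compounds plus 3 SD, set per screening campaign, cut at about 17% in these data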
UPR CHOP act – apoptotic UPR (CHOP) activation. actives 0.34% (n = 330,000). CHO-CHOP luciferase reporter, luminescence; percent of tunicamycin response over DMSO baseline. activation, % at 10 µM;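 active means at 10 µM dose, activation of 40% or more, normalized to positive control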
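Test system: CHO-CHOP cells, stable luciferase reporter of PERK-eIF2a-CHOP signalling | Quantity: 500 CHO-CHOP cells per well | Buffer or medium: F12 plus 10% serum | Compound dosing: 10 µM single point, 0.5% DMSO | Schedule: 6 h compound treatment, 37 °C | Signal: Luciferase luminescence | Control set: Tunicamycin high control, DMSO low control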
CHOP inhibitor – CHOP inhibition in unfolded protein response; actives 3.8% (n = 220,000); inhibition, % at 10 µM; AID 2732; CHO-K1 CHOP-promoter luciferase, tunicamycin-induced, 15-18 h;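 active means compounds that reduced the stress-induced luciferase reporter signal by more than about 70% of percent inhibition, limit read from the data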
UCH37 inh – blocks the human deubiquitinase UCH37; actives 0.33% (n = 330,000); AID 588478; inhibition, % (test concentration not listed); Q9Y5K5; purified proteasome/UCH37, Ub-AMC cleavage fluorescence;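 active means mean inhibition over replicate wells above about 20%, limit read from the data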
Target sequence (Q9Y5K5 whole entry, looked up): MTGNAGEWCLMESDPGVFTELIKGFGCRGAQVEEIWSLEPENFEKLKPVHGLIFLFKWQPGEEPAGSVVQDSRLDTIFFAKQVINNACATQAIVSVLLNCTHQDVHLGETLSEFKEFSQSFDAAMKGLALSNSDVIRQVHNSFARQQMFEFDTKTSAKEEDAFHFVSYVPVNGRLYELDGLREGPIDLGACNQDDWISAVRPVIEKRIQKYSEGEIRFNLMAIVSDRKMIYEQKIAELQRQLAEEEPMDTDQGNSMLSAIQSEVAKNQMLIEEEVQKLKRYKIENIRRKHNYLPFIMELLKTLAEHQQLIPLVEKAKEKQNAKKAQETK
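Material: human UCH37 enzyme supplied as purified proteasome complex / Amount: 0.15 nM proteasome as dispensed / Buffer or medium: pH 7.4 Tris-HCl (50 mM) with ovalbumin, ATP-MgCl2, DTT / Times: preincubation 30 min, reaction 25 min, room temperature / Technique: AMC fluorescence from Ub-AMC cleavage, excitation 355 nm, emission 460 nm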
A number is an active result; . = inactive; / = not tested or not shown.

SMILES	UPR XBP1 act	CTSL1 counter	UPR CHOP act	CHOP inhibitor	UCH37 inh
O=[N+]([O-])c1ccc2c(c1N1CCCCC1)=NC1(CCCCC1)[N+]=2[O-]	.	.	.	.	.
Cc1ccc(-n2ncc3c(NCc4ccccc4)ncnc32)cc1	.	.	.	80	.
O=C(NCc1ccco1)c1cc2cc3ccc(Cl)cc3nc2o1	.	.	.	80.2	.
Cc1ccc(CNc2ncnc3c2cnn3-c2ccccc2)cc1	.	.	.	95	.
Clc1ccccc1-c1nc(NN=Cc2cccnc2)c2ccccc2n1	/	/	/	/	.
NS(=O)(=O)c1ccc(NC2=CC(=O)C(=O)c3ccccc32)cc1	.	17	.	/	/
O=C(COc1cccc(Br)c1)N/N=C1\CCCc2ccccc21	.	.	.	74.5	/
Cc1cnc(NC(=O)c2ccc(-c3nc4ccccc4s3)o2)s1	.	.	.	73.8	.
O=S1(=O)CC/C(=N/Nc2ccc(C(F)(F)F)cn2)c2cc(F)ccc21	.	.	.	95	/
COc1ccc(Cl)cc1NC(=O)CSc1nc(NS(=O)(=O)c2ccc(C)cc2)cc(=O)[nH]1	.	.	.	/	.
CCn1c(Cn2nnc(-c3ccccc3)n2)nnc1SCC(=O)Nc1ccccc1	.	.	.	88.1	.
CN1CCN(CC#CC(C)(O)C2CC3C=CC2C3)CC1 (stereo not drawn)	.	.	.	.	23
CC(C)NC(=O)NC(=O)COC(=O)c1ccc(S(=O)(=O)Nc2ccccc2)cc1	.	.	.	.	.
NC(=O)CC(NC(=O)c1ccc(Br)cc1)c1ccc(N2CCN(c3ccccc3)CC2)c([N+](=O)[O-])c1 (stereo not drawn)	.	.	.	/	.
Cc1ccccc1Nc1nc(-c2sc(NC(=O)c3ccc([N+](=O)[O-])cc3)nc2C)cs1	.	.	.	.	/
O=C(Nc1ccsc1C(=O)NC1CC1)c1ccccc1	.	.	.	.	.
CCN1CCc2c(C#N)c(N3CCOCC3)nc(N3CCOCC3)c2C1	.	.	.	.	.
Cc1oc(/N=C/c2ccccc2O)c(C#N)c1C	.	.	.	.	/
Cc1ccccc1C=NNC(=O)CSc1nc2ccccc2o1	/	/	/	/	.
Cc1ccsc1C=NNC(=O)CCc1c(C)n[nH]c1C	/	/	/	/	.
O=C(CSc1nccn1-c1ncc(C(F)(F)F)cc1Cl)c1ccc(Cl)cc1	.	.	.	.	31
CSc1ccc(C=Nn2c(C)nnc2C)cc1	/	/	/	/	.
CCOc1cc(CNCCc2ccc(S(N)(=O)=O)cc2)cc(Cl)c1OCc1ccccc1	.	.	.	70.3	.
O=C(N/N=C/C1=C(N2CCOCC2)C(=C\c2ccccc2)/CC1)Nc1ccccc1	.	.	.	82.2	/
CC(C)(C)c1ccc(NC(=O)CSc2nnc(-c3n[nH]c4ccccc34)o2)cc1	.	.	.	94	.
SMILES	UPR XBP1 act	CTSL1 counter	UPR CHOP act	CHOP inhibitor	UCH37 inh
COc1ccc2c(c1)C=C(CN1CCC(CO)(CCc3ccccc3)CC1)CO2	.	.	.	.	.
Cc1cc(C)cc(OCC(=O)NCC2CCCO2)c1 (stereo not drawn)	.	.	.	73	.
Cc1ccc(-c2noc(CSc3nnc(Cc4ccccc4)n3-c3ccc(Cl)cc3)n2)cc1	.	.	.	81	.
O=C1N[C@H](Cc2ccccc2)COC(=O)[C@@H](Cc2ccc(F)cc2)CC/C=C/C[C@H]1CC(=O)N(CCO)Cc1ccccc1	.	/	.	/	22
CCn1c(=NC(=O)c2ccc(S(=O)(=O)N3CCOCC3)cc2)sc2cccc(OC)c21	.	.	.	83	.
CC(C)(C)NC(=O)NC(=O)CSc1ncc(C(F)(F)F)cc1Cl	.	.	.	74	.
O=S(=O)(Nc1nc2ccccc2nc1Nc1ccc(N2CCOCC2)cc1)c1cc(Cl)ccc1Cl	.	.	.	74	.
O=C(NN=Cc1ccncc1)c1cc([N+](=O)[O-])cc([N+](=O)[O-])c1O	/	/	/	/	.
O=C(NN=Cc1cccc(O)c1)c1ccc(NC(=O)c2cccc([N+](=O)[O-])c2)cc1	/	/	/	/	.
CN(C)S(=O)(=O)c1cccc(C(=O)Nc2cc(Cl)cc(Cl)c2)c1	.	.	.	71	.
Cc1ccccc1COc1cccc(C=NNC(=O)c2nnn(-c3nonc3N)c2C)c1	/	/	/	/	.
O=[N+]([O-])c1nn(-c2ccc(Cl)cc2)n(O)c1=NCc1ccncc1	.	18	.	.	.
CC(C)CCn1c(=O)[nH]c2ccccc21	.	.	.	.	.
COc1ccc(C(=O)c2nccc3cc(OC)c(OC)cc23)cc1OC	.	/	.	/	48.3
N#CCON=C(c1ccccc1)c1ccncc1	/	/	/	/	.
O=C(CCc1nnc(Cc2cccc(C(F)(F)F)c2)o1)NC1CC1	.	.	.	78	.
O=[N+]([O-])c1ccccc1/C=C\C=NN1CCN(c2ccccc2)CC1	/	/	/	/	.
NC(=O)CC(NC(=O)c1cccc(Br)c1)c1ccc(N2CCN(c3ccc(F)cc3)CC2)c([N+](=O)[O-])c1 (stereo not drawn)	.	.	.	/	.
COc1ccc(/C=C/c2nc3ccccc3c(=O)n2-c2cccc(C(=O)O)c2)cc1	.	19	.	/	.
CCn1c(C)nc2cc(C(=O)OC(C(F)(F)C(F)F)C(F)(F)C(F)F)ccc21	.	.	.	74	.
COC(=O)c1c(-c2ccc(C)cc2)csc1NC(=O)Cc1ccc(OC)c(OC)c1	/	/	/	.	.
COc1ccc(CC(C)=NNC(=S)Nc2ccc(C)c(C)c2)cc1	/	/	/	/	.
COc1ccc(-c2[nH]c(-c3ccc(SC)cc3)nc2SCC(=O)Nc2nccs2)cc1	.	.	.	77	/
CCCCNC(=O)C(=O)NN=Cc1cccc(Br)c1	/	/	/	/	.
Cc1nn(-c2ccccc2)c(N)c1C(c1ccc(C(C)C)cc1)c1c(C)nn(-c2ccccc2)c1N	.	.	.	85	/
SMILES	UPR XBP1 act	CTSL1 counter	UPR CHOP act	CHOP inhibitor	UCH37 inh
CC(=NNC(=O)c1c(C)nc2ccccn12)c1cccc([N+](=O)[O-])c1	/	/	/	/	.
COc1ccc(C=NNC(=S)Nc2cc(C(F)(F)F)ccc2Cl)cc1	/	/	/	/	.
Cn1c(SCc2cccc(Cl)c2)nc(C(F)(F)F)cc1=O	.	.	.	84	.
CNC(=S)NN=Cc1cn(Cc2ccc(C)cc2)c2ccccc12	/	/	/	/	.
Cc1sc2nc(CSc3nc4ccccc4s3)[nH]c(=O)c2c1C	.	.	.	77	.
COc1ccc(-n2c(Cc3cccn3C)nnc2SCC(=O)Nc2ccc(Cl)cc2)cc1	.	.	.	70.8	.
Cc1ccc(SCC(=O)NC(=O)NCc2ccccc2)c(C)c1	.	.	.	81	.
Cc1ccc(C=c2sc3nc(-c4ccccc4Br)nn3c2=O)o1	/	/	/	/	.
CS(=O)(=O)c1ccc(C(=O)NCC2(N3CCCCC3)CCCCC2)cc1	.	29	.	.	.
O=C(NCC1(c2ccccc2)CCCC1)c1ccc(Br)cc1	.	.	.	74	.
Cn1nc(C(F)(F)F)c(C=NOC(=O)c2ccccc2Cl)c1SCc1ccc(Cl)cc1	/	/	/	/	.
